Experiment [1] deals with T1, Sulfonylurea receptor 2, Kir6.2 (Homo sapiens, UniProt O60706+Q14654). The experiment can be described thus: Activity against pig bladder KATP channel opening assessed as ability to relax field-stimulated pig detrusor. The format is functional, Sus scrofa. The following applies: target entry is the homologue from another species.
In experiment [2] the target is T1, Sulfonylurea receptor 2, Kir6.2. The experiment can be described thus: (§1) Ability to open human urinary bladder Kir6.2 channel containing SUR2B in Ltk cells by FLIPR assay. The format is functional, cell-based. Summed up:
(§2)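 Ltk- cells stably transfected with the Kir6.2/SUR2B exon 17- splice variant. Membrane potential was followed with DiBAC dye in a 96-well cell-based kinetic fluorescence (FLIPR) assay. The highest concentration tested was 10 µM. Each compound's maximal fluorescence response was expressed as % of the response to the reference opener.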

For experiment [3] the target is unchanged. Description: Activity against pig bladder KATP channel opening assessed as ability to relax spontaneous bladder contraction. Type of experiment: functional, Sus scrofa. The following applies: target entry is the homologue from another species. The essentials: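 Spontaneously contracting detrusor strips were taken from near the trigonal region of Landrace pig bladder. Increasing concentrations of test agent were applied, and the reduction in area under the curve (AUC) of the spontaneous contractions was measured.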

The target in experiment [4] is T2, Sulfonylurea receptor 2, Kir6.2 (Homo sapiens) (UniProt Q14654+O60706). The experiment can be described thus: Ability to open human urinary bladder Kir6.2 containing SUR2B in Ltk cells by FLIPR assay relative to P1075. Type of experiment: functional, cell-based. Summed up: as §2
In experiment [5] the target is T2, Sulfonylurea receptor 2, Kir6.2 (Homo sapiens). Description: Activity against pig bladder KATP channel opening assessed as ability to relax field-stimulated pig detrusor relative to P1075. The settings on record: Sus scrofa; target entry is the homologue from another species. Type of experiment: functional.
The target is the same in experiment [6]. Description: Activity against pig bladder KATP channel opening assessed as ability to relax spontaneous bladder contraction relative to P1075. Type of experiment: functional. The following applies: Sus scrofa; target entry is the homologue from another species.
Experiment [7] has the same target. The description is as §1. The format is functional, cell-based. The settings on record: filed as partial agonist. The essentials:
as §2

For orientation: EC50 means the midpoint of the concentration-response curve.

T1 sequence (Q14654 whole entry): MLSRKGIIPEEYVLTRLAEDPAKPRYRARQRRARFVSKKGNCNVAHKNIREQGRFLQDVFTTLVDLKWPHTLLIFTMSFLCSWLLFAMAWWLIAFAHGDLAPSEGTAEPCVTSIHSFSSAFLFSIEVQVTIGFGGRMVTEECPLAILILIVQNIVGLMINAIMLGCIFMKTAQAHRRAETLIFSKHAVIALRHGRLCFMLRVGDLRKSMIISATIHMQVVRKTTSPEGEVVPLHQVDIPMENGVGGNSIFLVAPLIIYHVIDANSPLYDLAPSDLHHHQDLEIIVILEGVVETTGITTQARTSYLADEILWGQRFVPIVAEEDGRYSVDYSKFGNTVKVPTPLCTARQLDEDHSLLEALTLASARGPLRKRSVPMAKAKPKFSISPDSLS
T1 sequence (O60706 whole entry): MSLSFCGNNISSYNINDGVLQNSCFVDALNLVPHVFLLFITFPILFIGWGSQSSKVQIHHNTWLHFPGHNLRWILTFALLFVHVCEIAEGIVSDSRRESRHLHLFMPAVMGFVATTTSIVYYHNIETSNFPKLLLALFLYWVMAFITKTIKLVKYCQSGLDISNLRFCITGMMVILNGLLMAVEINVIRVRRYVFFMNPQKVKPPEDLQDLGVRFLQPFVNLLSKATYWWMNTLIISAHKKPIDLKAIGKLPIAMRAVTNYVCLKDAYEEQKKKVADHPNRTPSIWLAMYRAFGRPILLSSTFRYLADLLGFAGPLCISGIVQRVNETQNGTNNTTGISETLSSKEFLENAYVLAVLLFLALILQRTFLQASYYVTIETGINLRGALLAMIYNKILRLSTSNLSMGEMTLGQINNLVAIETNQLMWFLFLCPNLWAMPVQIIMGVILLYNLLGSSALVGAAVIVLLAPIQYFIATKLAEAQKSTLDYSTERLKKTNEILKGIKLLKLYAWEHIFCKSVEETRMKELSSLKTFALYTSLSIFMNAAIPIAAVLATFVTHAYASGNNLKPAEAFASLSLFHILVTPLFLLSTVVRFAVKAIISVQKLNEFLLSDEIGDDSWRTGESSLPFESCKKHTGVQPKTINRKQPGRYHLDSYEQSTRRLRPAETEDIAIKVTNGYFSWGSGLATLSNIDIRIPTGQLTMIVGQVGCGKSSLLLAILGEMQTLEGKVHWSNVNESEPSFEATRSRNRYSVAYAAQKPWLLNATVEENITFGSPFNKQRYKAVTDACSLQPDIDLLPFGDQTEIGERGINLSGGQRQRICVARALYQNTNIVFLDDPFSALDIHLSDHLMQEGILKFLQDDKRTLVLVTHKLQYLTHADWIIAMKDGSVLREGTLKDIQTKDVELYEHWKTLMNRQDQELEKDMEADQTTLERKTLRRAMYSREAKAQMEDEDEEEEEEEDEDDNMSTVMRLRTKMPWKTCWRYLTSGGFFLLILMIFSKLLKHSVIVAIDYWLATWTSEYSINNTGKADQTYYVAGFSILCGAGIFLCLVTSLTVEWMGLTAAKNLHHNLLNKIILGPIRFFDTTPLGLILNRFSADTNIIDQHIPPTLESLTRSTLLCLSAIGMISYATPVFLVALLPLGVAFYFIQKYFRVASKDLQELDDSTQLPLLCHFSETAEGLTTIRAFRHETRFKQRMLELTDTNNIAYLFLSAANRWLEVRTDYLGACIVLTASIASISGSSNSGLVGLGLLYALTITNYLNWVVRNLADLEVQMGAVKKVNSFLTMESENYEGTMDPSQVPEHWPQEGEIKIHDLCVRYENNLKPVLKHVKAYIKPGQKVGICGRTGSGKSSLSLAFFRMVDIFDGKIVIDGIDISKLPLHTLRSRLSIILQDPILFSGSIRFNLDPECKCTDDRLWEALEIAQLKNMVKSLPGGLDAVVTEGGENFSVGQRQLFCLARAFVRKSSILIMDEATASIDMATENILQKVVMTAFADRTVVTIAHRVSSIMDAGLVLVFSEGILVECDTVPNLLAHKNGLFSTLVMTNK

Take `CCC(C)(C)NC(=NC#N)Nc1cccnc1`: the values for the EC50 in experiment [1], in experiment [2] and in experiment [3] were 85.1 nM, 52.5 nM and 21.9 nM, respectively.
On to `O=C1COCC2=C1[C@@H](c1ccc(F)c(Br)c1)C1=C(COC1=O)N2`, for which the values for the EC50 in experiment [1] and in experiment [2] were 589 nM and 63.1 nM, respectively. In addition, the Efficacy in experiment [4] is 107%; in experiment [5] it was 95%.
In the case of `O=C1COCC2=C1C(c1ccc(F)c(Br)c1)C1=C(O)COCC1=N2` (stereo not given), the values for the EC50 in experiment [1] and in experiment [2] were 126 nM and 27.5 nM, respectively. The figures for the Efficacy in experiment [4] and in experiment [5] were 87% and 97%, respectively.
Turning to `CC[C@H]1OC(O)=C2C1=NC1=C(C(=O)CSC1)[C@H]2c1ccc(F)c(Br)c1`, the EC50 in experiment [1] was 955 nM.
For the molecule `CCC(C)(C)/N=C(\NC#N)Nc1cccnc1`, the figures for the Efficacy in experiment [6], in experiment [4] and in experiment [5] were 100%, 101% and 99%, respectively.
Regarding `C[C@](O)(C(=O)Nc1ccc(C(=O)c2ccccc2)cc1)C(F)(F)F`, the Efficacy in experiment [6] was 100%; in experiment [4] it was 100%; in experiment [5], 99%.
Consider `CCC[C@H]1OC(O)=C2C1=NC1=C(C(=O)COC1)[C@H]2c1ccc(F)c(Br)c1` (racemic), for which the EC50 is 794 nM in experiment [1] and 155 nM in experiment [2].
As to `CC[C@H]1OC(O)=C2C1=NC1=C(C(=O)COC1)[C@H]2c1ccc(F)c(Br)c1` (racemic), the EC50 is 490 nM in experiment [1] and 95.5 nM in experiment [2].
Take `CC[C@H]1OCC(O)=C2C1=NC1=C(C(=O)COC1)[C@H]2c1ccc(Cl)c(Cl)c1` (racemic): the Activity entry in experiment [7] was “Partial agonist”. In experiment [4], this molecule yielded an Efficacy of 58%.
In the same order, the values of `CC[C@H]1OCC(O)=C2C1=NC1=C(C(=O)COC1)[C@H]2c1ccc(F)c(Br)c1` (racemic) are “Partial agonist” and 30%.
As to `CC[C@H]1OCC(O)=C2C1=NC1=C(C(=O)COC1)[C@H]2c1ccc(F)c(Cl)c1` (racemic), the Activity result in experiment [7] is “Partial agonist”. The Efficacy in experiment [4] was determined as 30%.
In the case of `CC(C)[C@@H]1OC(O)=C2C1=NC1=C(C(=O)COC1)[C@H]2c1ccc(F)c(Br)c1` (relative stereo), the EC50 in experiment [1] was 1200 nM; in experiment [2], above 10000 nM. Further, in experiment [5], the Efficacy came out at 97%.
Regarding `CC[C@H]1OC(O)=C2C1=NC1=C(C(=O)CSC1)[C@H]2c1ccc(F)c(Br)c1` (relative stereo), the 50% effective concentration (EC50) in experiment [1] was 891 nM; in experiment [2], 102 nM.
Consider `CC(C)C[C@@H]1OC(O)=C2C1=NC1=C(C(=O)COC1)[C@H]2c1ccc(F)c(Br)c1` (relative stereo), for which the EC50 in experiment [1] was 129 nM; in experiment [2] it was 27.5 nM. For the same molecule, the Efficacy in experiment [4] turned out to be 83%; in experiment [5], 74%.
`O=C1COCC2=C1[C@@H](c1ccc(F)c(Br)c1)C1=C(O)O[C@@H](c3ccccc3)C1=N2` (relative stereo): the EC50 in experiment [1] is 1290 nM; in experiment [2], 257 nM. In addition, the figures for the Efficacy in experiment [4] and in experiment [5] were 68% and 91%, respectively.
On to `CC1(C)Oc2ccc(C#N)cc2[C@H](N2CCCC2=O)[C@H]1O` (single isomer, unassigned), for which the Efficacy in experiment [6] came out at 100%; in experiment [4] it was 83%; in experiment [5] it was 99%.
With `O=C1COCC2=C1C(c1ccc(F)c(Br)c1)C1=C(O)OCC1=N2` (stereo in doubt; 6b) [listing 1 of 2 here], the EC50 in experiment [1] is 214 nM; in experiment [2] it was 37.2 nM; in experiment [3], 0.676 nM.
As for `O=C1COCC2=C1C(c1ccc(F)c(Br)c1)C1=C(O)OCC1=N2` (stereo in doubt; 6b) [listing 2 of 2 here], the Efficacy in experiment [6] came to 100%; in experiment [4] it was 101%; in experiment [5], 88%.
In the case of `C[C@@H]1OCC2=C(C1=O)[C@@H](c1ccc(F)c(Br)c1)C1=C(O)OCC1=N2` (stereo in doubt; 7a), the Activity entry in experiment [7] was “Partial agonist”. The same molecule displayed an Efficacy in experiment [4] of 17%.
As for `C[C@@H]1OCC2=C(C1=O)[C@H](c1ccc(F)c(Br)c1)C1=C(O)OCC1=N2` (stereo in doubt; 8a), the Activity entry in experiment [7] is “Partial agonist”. The molecule further had an Efficacy in experiment [4] of 15%.
For the molecule `C[C@@H]1OCC2=C(C1=O)[C@H](c1ccc(F)c(Br)c1)C1=C(O)OCC1=N2` (stereo in doubt; 8b), the Activity result in experiment [7] is “Partial agonist”. The Efficacy in experiment [4] worked out at 16%.
For the molecule `CC[C@@H]1OCC2=C(C1=O)[C@@H](c1ccc(F)c(Br)c1)C1=C(O)OCC1=N2` (stereo in doubt; 10a), the EC50 in experiment [1] was 2690 nM; in experiment [2], 776 nM.
Consider `CC[C@@H]1OCC2=C(C1=O)[C@@H](c1ccc(F)c(Br)c1)C1=C(O)OCC1=N2` (stereo in doubt; 10b), for which the concentration giving a half-maximal response (EC50) in experiment [1] is 891 nM; in experiment [2] it was 1380 nM.
In the same order, the values of `C[C@@H]1OC(O)=C2C1=NC1=C(C(=O)COC1)[C@H]2c1ccc(F)c(Br)c1` (stereo in doubt; 17a) are 35.5 nM and 0.912 nM.
Consider `CC[C@H]1OC(O)=C2C1=NC1=C(C(=O)COC1)[C@H]2c1ccc(F)c(Br)c1` (stereo in doubt; 21a), for which the EC50 in experiment [1] is 2950 nM; in experiment [2], 7240 nM.
As to `CC[C@H]1OC(O)=C2C1=NC1=C(C(=O)COC1)[C@H]2c1ccc(F)c(Br)c1` (stereo in doubt; 21b) [listing 1 of 2 here], the EC50 in experiment [1] is 282 nM; in experiment [2] it was 170 nM; in experiment [3], 19.1 nM.
For `CC[C@H]1OC(O)=C2C1=NC1=C(C(=O)COC1)[C@H]2c1ccc(F)c(Br)c1` (stereo in doubt; 21b) [listing 2 of 2 here], the Activity entry in experiment [7] is “Partial agonist”. Also, the Efficacy in experiment [6] amounted to 96%; in experiment [4], 46%; in experiment [5], 77%.
In the case of `CCC[C@H]1OC(O)=C2C1=NC1=C(C(=O)COC1)[C@H]2c1ccc(F)c(Br)c1` (stereo in doubt; 23b), the Activity result in experiment [7] is “Partial agonist”. Besides, the Efficacy in experiment [6] turned out to be 99%; in experiment [4] it was 45%; in experiment [5], 34%.
With `CCCC[C@H]1OC(O)=C2C1=NC1=C(C(=O)COC1)[C@H]2c1ccc(F)c(Br)c1` (stereo in doubt; 29b) [listing 1 of 2 here], the EC50 is 1660 nM in experiment [1], 851 nM in experiment [2] and 331 nM in experiment [3].
As for `CCCC[C@H]1OC(O)=C2C1=NC1=C(C(=O)COC1)[C@H]2c1ccc(F)c(Br)c1` (stereo in doubt; 29b) [listing 2 of 2 here], the Efficacy amounted to 100% in experiment [6], 68% in experiment [4] and 51% in experiment [5].
Take `CC(C)C[C@H]1OC(O)=C2C1=NC1=C(C(=O)COC1)[C@H]2c1ccc(F)c(Br)c1` (stereo in doubt; 31b): the EC50 in experiment [1] was 102 nM; in experiment [2], 10000 nM.
In the case of `CC[C@H]1OC(O)=C2C1=NC1=C(C(=O)C(C)(C)OC1)[C@H]2c1ccc(F)c(Br)c1` (stereo in doubt; 36b), in experiment [7], the Activity result is “Partial agonist”. The same molecule displayed an Efficacy in experiment [4] of 34%.
As for `CCC[C@H]1OC(O)=C2C1=NC1=C(C(=O)COC1)[C@H]2c1ccc(F)c(Cl)c1` (stereo in doubt; 39b) [listing 1 of 2 here], the EC50 in experiment [1] is 129 nM; in experiment [2], 91.2 nM.
With `CCC[C@H]1OC(O)=C2C1=NC1=C(C(=O)COC1)[C@H]2c1ccc(F)c(Cl)c1` (stereo in doubt; 39b) [listing 2 of 2 here], in experiment [7], the Activity result is “Partial agonist”. The Efficacy in experiment [4] came to 39%; in experiment [5], 66%.
On to `CCC[C@H]1OC(O)=C2C1=NC1=C(C(=O)COC1)[C@H]2c1ccc(F)c(I)c1` (stereo in doubt; 41b) [listing 1 of 2 here], for which the EC50 in experiment [1] is 229 nM; in experiment [2] it was 26.9 nM.
`CCC[C@H]1OC(O)=C2C1=NC1=C(C(=O)COC1)[C@H]2c1ccc(F)c(I)c1` (stereo in doubt; 41b) [listing 2 of 2 here]: the Efficacy in experiment [4] was found to be 94%; in experiment [5] it was 86%.
As to `CC[C@H]1OCC(O)=C2C1=NC1=C(C(=O)COC1)[C@H]2c1ccc(F)c(Br)c1` (stereo in doubt; 71a) [listing 1 of 2 here], the EC50 in experiment [1] was 2040 nM; in experiment [2] it was 170 nM; in experiment [3] it was 129 nM.
As for `CC[C@H]1OCC(O)=C2C1=NC1=C(C(=O)COC1)[C@H]2c1ccc(F)c(Br)c1` (stereo in doubt; 71a) [listing 2 of 2 here], in experiment [7], the Activity result was “Partial agonist”. The Efficacy worked out at 98% in experiment [6], 40% in experiment [4] and 54% in experiment [5].
In the case of `CC[C@H]1OCC(O)=C2C1=NC1=C(C(=O)COC1)[C@H]2c1ccc(Cl)c(Cl)c1` (stereo in doubt; 74b) [listing 1 of 2 here], the figures for the EC50 in experiment [1], in experiment [2] and in experiment [3] were 2290 nM, 170 nM and 55 nM, respectively.
Turning to `CC[C@H]1OCC(O)=C2C1=NC1=C(C(=O)COC1)[C@H]2c1ccc(Cl)c(Cl)c1` (stereo in doubt; 74b) [listing 2 of 2 here], the Activity result in experiment [7] is “Partial agonist”. Moreover, the Efficacy in experiment [6] stood at 92%; in experiment [4] it was 57%; in experiment [5] it was 41%.
As for `CC[C@H]1OCC(O)=C2C1=NC1=C(C(=O)COC1)[C@H]2c1ccc(Br)c(Cl)c1` (stereo in doubt; 76b) [listing 1 of 2 here], the values for the EC50 in experiment [1], in experiment [2] and in experiment [3] were 13500 nM, 245 nM and 245 nM, respectively.
`CC[C@H]1OCC(O)=C2C1=NC1=C(C(=O)COC1)[C@H]2c1ccc(Br)c(Cl)c1` (stereo in doubt; 76b) [listing 2 of 2 here]: the Activity result in experiment [7] is “Partial agonist”. Besides, the Efficacy in experiment [6] was determined as 97%; in experiment [4], 37%; in experiment [5], 38%.

The record behind these values is ChEMBL document CHEMBL1137338, “Effects of substitution on 9-(3-bromo-4-fluorophenyl)-5,9-dihydro-3H,4H-2,6-dioxa-4- azacyclopenta[b]naphthalene-1,8-dione, a dihydropyridine ATP-sensitive potassium channel opener” (J Med Chem, 2006).
